Screening data from PubChem.
The list is not random: actives were taken first. Their share in the collection is about 2.2%.
FGF22 binding = binders of human FGF22 protein, primary screen, FGF22 synaptogenesis inhibitor project, biophysical, thermal shift, single point. Fibroblast growth factor 22 (Homo sapiens), Q9HCT0. recombinant FGF22 thermal shift, SYPRO orange fluorescence; percent of sucrose octasulfate shift, DMSO zero. activity (Tm shift, normalised), % at 9.99 µM. hit rate 1.5% among 340,000;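 active = mean Tm shift, scaled 0 neutral to 100 positive control, at about 1.3% or above, every replicate too, limit read from the data; inconclusive = no clear call, values can overlap the other calls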
Target sequence (Q9HCT0 whole entry, looked up): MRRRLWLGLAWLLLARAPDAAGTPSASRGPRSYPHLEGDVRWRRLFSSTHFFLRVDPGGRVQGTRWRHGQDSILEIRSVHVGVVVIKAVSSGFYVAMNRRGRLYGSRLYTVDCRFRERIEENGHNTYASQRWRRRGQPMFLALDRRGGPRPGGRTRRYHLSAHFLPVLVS
dFosB activator = activators of delta FosB homodimer, primary screen, biochemical, fluorescence polarization, TAMRA-CDK5 oligo, single point. Protein FosB (Mus musculus), P13346. purified delta FosB; percent of positive-control signal above neutral wells. activation, % at 25 µM. hit rate 0.99% among 340,000;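 active = mean activation above about 17%, with every replicate also reaching it, limit read from the data, passing the limit was not always enough; inconclusive = only one of the two conditions met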
S100A4 MyoIIA = inhibitors of S100A4-myosin IIA peptide binding, primary screen, biochemical, fluorescence polarization, TAMRA-MyoIIA peptide | Protein S100-A4 (Homo sapiens), P26447 | inhibition, % at 10.7 µM | hit rate 0.14% among 360,000 | AID 652163, 2013;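 active = mean inhibition of at least 70% across replicates, with every replicate also reaching that level; inconclusive = mean inhibition reaches 70% but some replicates fall short; inactive = mean inhibition below 70%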
Target sequence (P26447 whole entry, looked up): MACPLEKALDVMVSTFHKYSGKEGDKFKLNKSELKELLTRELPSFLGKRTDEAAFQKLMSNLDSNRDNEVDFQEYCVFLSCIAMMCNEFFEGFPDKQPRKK
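Test system – S100A4 monomer (human) · Compound – single-point compound testing · Schedule – 5 min incubation before reading · Probe or stimulus – TAMRA-labelled myosin IIA heavy-chain peptide probe, 5 nM · Benchmarks – neutral control DMSO, positive control TFP · Medium – Calcium-containing HEPES buffer, pH 7.2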
F508del corr = F508del CFTR correction, initial screen, CFBE line, single point; CFBE cells, YFP halide quenching; stimulated with forskolin plus potentiator P3; % fluorescence drop versus neutral controls; activity (quench increase), % at 7.58 µM; hit rate 0.36% among 350,000; AID 720511, 2013;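 active = mean added fluorescence quench of at least 8% versus neutral control, with both replicates also reaching 8%; inconclusive = only one of the mean or replicate conditions met; inactive = mean below 8% and not both replicates reaching 8%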;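 also: cells transiently co-express mutant CFTR-F508del with the halide-sensitive YFP; corrector assay measuring rescue of mutant channel to the surface after 24 h compound exposure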
Each line names hits and unclear results; the compound was inactive in the other large screens.

CS(=O)(=O)N(CC(=O)Nc1ccc(S(=O)(=O)N2CCCC2)cc1)c1ccccc1F	none (no result: FGF22 binding, S100A4 MyoIIA, F508del corr)
Cc1ccc(N(C(C)C(=O)O)S(=O)(=O)c2c(C)[nH]c(=O)[nH]c2=O)cc1 (configuration not stated)	dFosB activator 16.1
COCC(=O)N1C[C@H](C)[C@H](OC)CN(C)C(=O)c2ccc(NS(C)(=O)=O)cc2OC[C@@H]1C	none (no result: dFosB activator)
NC(=O)[C@@H]1[C@H]2C(=O)O[C@H](c3ccccc3)[C@H](c3ccccc3)N2[C@H](c2ccc(O)cc2)[C@@]12C(=O)Nc1ccccc12	none (no result: dFosB activator)
COC(=O)C(C)N(c1ccc(C)cc1)S(=O)(=O)c1c(C)[nH]c(=O)[nH]c1=O (configuration not stated)	none
O=C(CCN1C(=O)/C(=C/c2cccs2)SC1=S)Nc1ccccc1O	dFosB activator 21
CCC(=O)N1CCc2cc(Br)cc(S(=O)(=O)N3CCCC(C(=O)NC(C)(C)C)C3)c21 (configuration not stated)	FGF22 binding 43
COc1ccc2c3c([nH]c2c1)[C@@H](CO)N(C(=O)Nc1ccccc1F)CC31CN(C(C)=O)C1	none (no result: dFosB activator)
O=C(COC(=O)/C=C/c1ccc([N+](=O)[O-])cc1)Nc1ccc2[nH]c(=O)[nH]c2c1	dFosB activator 31.2 (no result: FGF22 binding)
COc1cc(OC)c2c(-c3cccc(-c4ccc(OC)c(F)c4)c3)cc(=O)oc2c1	F508del corr 8.5
NS(=O)(=O)c1ccc(NC(=O)c2ccc(CNS(=O)(=O)c3cc(C(F)(F)F)ccc3Cl)cc2)cc1	dFosB activator 108
OCC1C2c3ccccc3C(c3ccccc32)C1CO (configuration not stated)	none
O=C(CCN=C1NS(=O)(=O)c2ccccc21)OCC(=O)c1ccccc1Cl	none
CCCNC(=O)N1[C@H](C#N)[C@H](c2ccc(C#Cc3ccc(F)cc3)cc2)[C@H]1CO	none (no result: dFosB activator)
CC1=Nc2ccccc2/C1=C/c1c(N)n2c(S(=O)(=O)CC(C)C)nsc2nc1=O	FGF22 binding 44
O=C(NC1CCC1)[C@@H]1[C@@H](CO)[C@@H]2Cn3c(ccc(C4=CCCC4)c3=O)[C@H]1N2CC1CC1	S100A4 MyoIIA inconclusive (no result: dFosB activator)
CS(=O)(=O)N(CC(=O)Nc1ccc(S(=O)(=O)N2CCCC2)cc1)c1ccccc1	FGF22 binding 43
CC(=O)c1ccc(NC(=O)CSc2nc3[nH]ncc3c(=O)[nH]2)cc1	none
CCN(CC)CCNC(=O)c1ccc(NC(=O)/C=C/c2ccc3ccccc3n2)cc1	FGF22 binding 1.6
COc1ccccc1-c1cn(CC[C@H]2CC[C@H](NC(=O)C3CC3)[C@H](CO)O2)nn1	none (no result: dFosB activator)
Cc1cc(C)c(NS(=O)(=O)c2ccccc2)c(C)n1	FGF22 binding 43 (no result: dFosB activator)
Cc1cccc2c(N=Nc3ccc(S(=O)(=O)Nc4ccc(Cl)cc4)cc3[N+](=O)[O-])c(O)[nH]c12	F508del corr 9.7
Cc1cc(C)c2sc(N(CCCN(C)C)C(=O)c3ccc(S(=O)(=O)N4CCc5ccccc5C4)cc3)nc2c1	dFosB activator 100 (no result: FGF22 binding, S100A4 MyoIIA, F508del corr)
O=C(c1cccnc1)N1C[C@H]2[C@@H](c3ccccc31)[C@H](CO)N2C(=O)CN1CCOCC1	none (no result: dFosB activator)
Cc1nc(NC(=O)c2ccc(Cl)cc2)nc2cc3c(cc12)OCO3	none (no result: FGF22 binding, S100A4 MyoIIA, F508del corr)
Fc1ccc(Nc2c3c(nc4ccccc24)CCC3)cc1	FGF22 binding 1.5
CC(=O)/C(C#N)=C1\NC(=O)C(Cc2ccccc2C)S1 (configuration not stated)	F508del corr 11 (no result: dFosB activator)
CS(=O)(=O)c1ccc(Cl)c(NC(=O)CSc2nnc(C3CC3)n2C2CC2)c1	FGF22 binding 1.4
CCOc1cc(/C=C2\SC(=N)N(c3nonc3N)C2=O)ccc1OCCN1CCOCC1	FGF22 binding 1.5
C[C@H](CO)N1C[C@H](C)[C@@H](CN(C)CC2CC2)Oc2ccc(NS(=O)(=O)c3ccc(F)cc3)cc2CC1=O	none (no result: dFosB activator)
COCc1cn(CC[C@H]2CC[C@@H](NC(=O)Cc3cccnc3)[C@@H](CO)O2)nn1	none (no result: dFosB activator)
Cc1c(CN(C)C)c2c(n1Cc1ccccc1)C(=O)c1ccc(Br)cc1-2	dFosB activator 19 (no result: FGF22 binding, S100A4 MyoIIA, F508del corr)
COCC(=O)N1[C@@H](C#N)[C@H](c2ccc(-c3cccc(F)c3)cc2)[C@@H]1CO	S100A4 MyoIIA 116.2 (no result: dFosB activator)
COc1ccccc1C(=O)NCC1(c2ccccc2)CCCC1	FGF22 binding 43.1
COCC(=O)Nc1ccc2c(c1)OC[C@@H](C)N(Cc1ccccc1)C[C@@H](C)[C@H](OC)CN(C)C2=O	none (no result: FGF22 binding, dFosB activator)
Cc1sc2cc3c(c(C(=O)c4ccccc4)[n+]2c1C)-c1cccc2cccc-3c12	none (no result: dFosB activator, F508del corr)
